PMC4428392 (Anti-Cancer Agents in Medicinal Chemistry, 2014)
Several values for one entry are separate records, joined by “and”; a condition that tells them apart may be missing. Equal values may be shown once. Read-outs that look alike come from different tables or passages of the source.

Tests used:
MCF-7 = test: MTT cytotoxicity assay in normoxia and hypoxia, MCF-7; type: cell-based, Human
How it was run: (§1)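 MCF-7 and HCT-116 were grown in DMEM; NCI-H460 in RPMI 1640 plus 10 mM HEPES; all media had 10% FBS, pyruvate and 1.5 g/L bicarbonate. Cells were seeded at 20000/well and grown 24 h at 20% O2, 5% CO2, 37 °C. Serial compound concentrations were then given for 24 h in normoxia, or for 6 h hypoxia (3% O2) followed by 18 h normoxia. MTT was read at 545 nm. IC50 came from linear regression of % inhibition versus log concentration, and HCR = IC50 normoxia/IC50 hypoxia.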

NCI-H460 = test: MTT cytotoxicity assay in normoxia and hypoxia, NCI-H460; type: cell-based, Human; conditions: Homo sapiens
How it was run: as §1

HCT-116 = test: MTT cytotoxicity assay in normoxia and hypoxia, HCT-116; type: cell-based, Human; conditions: for IC50: Homo sapiens
How it was run: as §1

[1] = Partition coefficient octanol/aqueous buffer pH 7.4 by HPLC; type: physicochemical; conditions: octanol/phosphate buffer pH 7.4, HPLC
How it was run: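 Octanol/phosphate buffer (pH 7.4) distribution was determined by HPLC at the compound retention time. Conditions: RP-18E column (4.6 × 150 mm, 5 µm) at 25 °C; isocratic water:acetonitrile 70:30 with 0.7% acetic acid at 0.5 mL/min; UV detection at 285 nm. Samples were dissolved in DMSO or methanol.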

HCT-116 cells [2] = test: Cell cycle assay by flow cytometry; type: cell-based, Human; conditions: 24 h
HCT-116 cells [3] = test: ROS analysis by flow cytometry; type: cell-based, Human
How it was run: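 HCT-116 cells were treated with test compound at 15 or 30 µM in normoxia or hypoxia (24 h per methods; legend states 18 h). They were stained with CM-H2DCFDA for 45 min, collected, and analysed on a FACSCalibur flow cytometer. Fluorescence was normalised to solvent control; mean ± SEM, n=3.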

[4] = test system: caspase 3/7 in HCT-116 cells; test: Caspase 3/7 activity; type: cell-based, Human; conditions: 30 µM, 24 h
How it was run: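 HCT-116 cells were exposed to test compound at 30 µM for 24 h in normoxia or hypoxia. Cells were harvested, washed in PBS, centrifuged (350 g, 5 min) and stained with a FAM-FLICA caspase-3/7 inhibitor kit. Active caspase 3/7 was measured by flow cytometry. Data are mean ± SEM, n=3, compared with solvent control by one-way ANOVA with Tukey post hoc test.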

γ-H2AX in HCT-116 cells = test: Level of γ-H2AX by flow cytometry; type: cell-based, Human; conditions: 30 µM, 24 h
[5] = test system: cleaved PARP in HCT-116 cells; test: Level of cleaved PARP by flow cytometry; type: cell-based, Human; conditions: HCT-116, hypoxia, 30 µM, 24 h
[6] = test system: γ-H2AX and cleaved PARP in HCT-116 cells; test: Dual-parameter γ-H2AX and cleaved PARP flow cytometry; type: cell-based, Human; conditions: 30 µM, 24 h

Log P7.4 [1]: -0.42
SMILES: Nc1n[n+]([O-])c2ccccc2[n+]1[O-] [TPZ, 3-amino-1,2,4-benzotriazine-1,4-dioxide, reference compound]
HCR = IC50 (aerobic)/IC50 (hypoxia) (MCF-7): 6.3
IC50 (NCI-H460; NCI-H460, 24 h, read-out: Cytotoxicity (IC50) NCI-H460 N): 85 ± 9.7 µM
IC50 (NCI-H460; NCI-H460, read-out: Cytotoxicity (IC50) NCI-H460 H): 32.9 ± 2.1 µM
HCR = hypoxic cytotoxicity ratio IC50 (aerobic)/IC50 (hypoxic) (HCT-116; HCT-116): 2.6
IC50 (HCT-116; HCT-116, 24 h, read-out: Cytotoxicity (IC50) HCT-116 N): 89.1 ± 14.5 µM
IC50 (HCT-116; HCT-116, read-out: Cytotoxicity (IC50) HCT-116 H): 34.8 ± 8.3 µM
IC50 (HCT-116; HCT-116, read-out: Cytotoxicity (IC50), cell kill under hypoxia): 34.8 µM
G1 (%) (HCT-116 cells [2]; HCT-116, hypoxia, 15 µM): 22.5±9.4%
G2/M (%) (HCT-116 cells [2]; HCT-116, hypoxia, 15 µM): 35.2% and 35.2±4.9%
S (%) (HCT-116 cells [2]; HCT-116, hypoxia, 15 µM): 34.7±6.0%
Sub-G1 (%) (HCT-116 cells [2]; HCT-116, hypoxia, 15 µM): 7.3% and 7.3±2.7%
G1 (%) (HCT-116 cells [2]; HCT-116, hypoxia, 30 µM): 26.3±5.5%
G2/M (%) (HCT-116 cells [2]; HCT-116, hypoxia, 30 µM): 27.3% and 27.3±1.3%
S (%) (HCT-116 cells [2]; HCT-116, hypoxia, 30 µM): 29.6±4.7%
Sub-G1 (%) (HCT-116 cells [2]; HCT-116, hypoxia, 30 µM): 16.5% and 16.5±1.2%
G1 (%) (HCT-116 cells [2]; HCT-116, normoxia, 15 µM): 41.9±1.7%
G2/M (%) (HCT-116 cells [2]; HCT-116, normoxia, 15 µM): 33.1% and 33.1±3.7%
S (%) (HCT-116 cells [2]; HCT-116, normoxia, 15 µM): 21.9±2.4%
G1 (%) (HCT-116 cells [2]; HCT-116, normoxia, 30 µM): 35.3% and 35.3±1.4%
G2/M (%) (HCT-116 cells [2]; HCT-116, normoxia, 30 µM): 39.1% and 39.1±4.0%
S (%) (HCT-116 cells [2]; HCT-116, normoxia, 30 µM): 22.1±2.9%
Sub-G1 (%) (HCT-116 cells [2]; HCT-116, normoxia, 30 µM): 3.2±0.5%
increase of ROS relative to control medium (HCT-116 cells [3]; HCT-116, hypoxia, 15 µM): 6 fold
increase of ROS relative to control medium (HCT-116 cells [3]; HCT-116, hypoxia, 30 µM): 10.5 fold
increase of ROS relative to control medium (HCT-116 cells [3]; HCT-116, normoxia, 15 µM): 1.5 fold
increase of ROS relative to control medium (HCT-116 cells [3]; HCT-116, normoxia, 30 µM): 2 fold
level of active caspase 3/7 ([4]; HCT-116, hypoxia, solvent control 7%): about 41%
effect on level of active caspase 3/7 ([4]; HCT-116, normoxia): no apparent effect
expression of γ-H2AX (γ-H2AX in HCT-116 cells; HCT-116, hypoxia, solvent control 4%): around 30%
effect on expression of γ-H2AX (γ-H2AX in HCT-116 cells; HCT-116, normoxia): no significant effect
cleaved PARP [5]: approximately 10%
cells expressing both γ-H2AX and cleaved PARP (upper right quadrant) ([6]; HCT-116, hypoxia): 1.9%
cells expressing both γ-H2AX and cleaved PARP (upper right quadrant) ([6]; HCT-116, normoxia): 0.1%
